Experimental data taken from ChEMBL document CHEMBL4665785 (J Med Chem, 2020).
One block for each molecule: values may come before it. Active and inactive are the calls of the source. The rule behind the calls is not given here.

How the values were obtained:
Homo sapiens [1] = species on record: Homo sapiens; experiment: Selectivity ratio of inhibition of recombinant human Cathepsin K to inhibition of recombinant human Cathepsin S
Homo sapiens [2] = species on record: Homo sapiens; experiment: Selectivity ratio of inhibition of human liver Cathepsin L to inhibition of recombinant human Cathepsin S
Homo sapiens [3] = species on record: Homo sapiens; experiment: Selectivity ratio of inhibition of human liver Cathepsin B to inhibition of recombinant human Cathepsin S
[4] = biological target: Procathepsin L (Homo sapiens) (UniProt P07711); experiment: Inhibition of human liver Cathepsin L using Z-VVR-AMC as substrate at 10 uM preincubated for 15 mins followed by substrate addition and measured after 10 mins by fluorescence assay relative to control; conditions: time 25.0 min
Procathepsin L (Homo sapiens), sequence (P07711 114-333 limits assumed): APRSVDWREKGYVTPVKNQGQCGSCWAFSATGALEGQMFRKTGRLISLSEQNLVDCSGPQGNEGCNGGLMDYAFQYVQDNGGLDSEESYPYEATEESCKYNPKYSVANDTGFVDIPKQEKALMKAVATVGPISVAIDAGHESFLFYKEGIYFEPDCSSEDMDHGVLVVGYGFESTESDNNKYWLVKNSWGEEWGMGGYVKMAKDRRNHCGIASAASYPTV

[5] = biological target: T1, Cathepsin K (Homo sapiens) (UniProt P43235); experiment: Inhibition of recombinant human Cathepsin K expressed in baculovirus infected insect cells using Z-FR-AMC as substrate at 10 uM preincubated for 15 mins followed by substrate addition and measured after 10 mins by fluorescence assay relative to control; conditions: time 25.0 min
T1 sequence (whole entry): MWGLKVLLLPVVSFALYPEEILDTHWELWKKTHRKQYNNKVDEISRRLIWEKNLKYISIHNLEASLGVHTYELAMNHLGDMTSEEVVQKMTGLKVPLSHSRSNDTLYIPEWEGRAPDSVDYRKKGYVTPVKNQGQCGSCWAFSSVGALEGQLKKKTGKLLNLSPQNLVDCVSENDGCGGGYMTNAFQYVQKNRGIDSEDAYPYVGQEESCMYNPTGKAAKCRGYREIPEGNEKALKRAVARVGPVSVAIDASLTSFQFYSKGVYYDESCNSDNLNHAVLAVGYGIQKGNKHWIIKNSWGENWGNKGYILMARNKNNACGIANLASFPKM

[6] = biological target: Cathepsin B (Homo sapiens) (UniProt P07858); experiment: Inhibition of human liver Cathepsin B using Z-VVR-AMC as substrate at 10 uM preincubated for 15 mins followed by substrate addition and measured after 10 mins by fluorescence assay relative to control; conditions: time 25.0 min
Cathepsin S [7] = biological target: T2, Cathepsin S (Homo sapiens, UniProt P25774); experiment: Inhibition of recombinant human Cathepsin S expressed in baculovirus infected insect cells using Z-VVR-AMC as substrate preincubated for 15 mins followed by substrate addition and measured after 10 mins by fluorescence assay
T2 sequence (P25774 whole entry): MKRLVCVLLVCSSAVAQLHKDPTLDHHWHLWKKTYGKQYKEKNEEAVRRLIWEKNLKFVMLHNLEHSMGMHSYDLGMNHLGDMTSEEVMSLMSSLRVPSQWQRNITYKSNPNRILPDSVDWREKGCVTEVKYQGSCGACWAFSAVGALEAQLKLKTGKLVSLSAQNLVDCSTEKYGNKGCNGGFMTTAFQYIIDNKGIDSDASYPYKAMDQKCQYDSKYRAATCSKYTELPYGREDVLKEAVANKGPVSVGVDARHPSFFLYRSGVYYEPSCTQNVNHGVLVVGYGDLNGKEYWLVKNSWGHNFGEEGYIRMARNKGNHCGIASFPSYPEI

[8] = Permeability across apical to basal side in human Caco-2 cells at 1 uM measured up to 120 min by LC-MS analysis; type: ADME, cell-based; conditions: time <= 120, dose 1 µM, read-out: permeability
[9] = biological target: T1, Cathepsin K (Homo sapiens); experiment: Inhibition of recombinant human Cathepsin K expressed in baculovirus infected insect cells using Z-FR-AMC as substrate up to 100 uM preincubated for 15 mins followed by substrate addition and measured after 10 mins by fluorescence assay relative to control; conditions: time 25.0 min
Cathepsin S [10] = biological target: T2, Cathepsin S; experiment: Inhibition of Cathepsin S in human Raji cells assessed as increase in Lip10 accumulation after 24 hrs by SDS-PAGE analysis; type: cell-based
In short: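 Human Raji cells, an antigen-presenting B-lymphocyte line, used for the target-engagement read-out. Inhibition is scored as intracellular accumulation of the CatS substrate Lip10, the invariant-chain-derived propeptide.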

SMILES: CNC(=O)CCS(=O)(=O)N1CCN(c2ccc3nncn3n2)CC1
inhibition [9]: inactive
Ki (Cathepsin S [7]): 0.7 µM

SMILES: N#CC1(NC(=O)[C@H](CS(=O)(=O)N2CCN(c3ccccn3)CC2)NC(=O)Cc2cccs2)CC1
Papp A→B at 2 h, 1 µM [8]: 0.4 ×10⁻⁶ cm/s
EC50 (Cathepsin S [10]): 1.1 µM
Ki (Cathepsin S [7]): 0.0002 µM

SMILES: N#CC1(NC(=O)CCS(=O)(=O)N2CCN(c3ccccn3)CC2)CC1
Ki (Cathepsin S [7]): 0.8 µM

Continued, values first:

Selectivity ratio (Homo sapiens [1]): > 30000
Selectivity ratio (Homo sapiens [2]): > 30000
Selectivity ratio (Homo sapiens [3]): > 30000
inhibition [4]: < 26%
inhibition [5]: < 16%
inhibition [6]: < 8%
Ki (Cathepsin S [7]): 0.000345 µM
SMILES: Cc1cc(CC(=O)N[C@@H](CS(=O)(=O)N2CCN(c3ccccn3)CC2)C(=O)NC2(C#N)CC2)on1

Ki (Cathepsin S [7]): 0.29 µM
SMILES: N#CC1(NC(=O)[C@@H](Cc2ccccc2)CS(=O)(=O)N2CCN(c3ccccn3)CC2)CC1

Ki (Cathepsin S [7]): ≤ 0.1 µM
SMILES: N#CC1(NC(=O)[C@H](CS(=O)(=O)C[C@H]2CCC(=O)N2)N[C@@H](c2ccc(F)cc2)C(F)(F)F)CC1

Papp A→B at 2 h, 1 µM [8]: 0.33 ×10⁻⁶ cm/s
Ki (Cathepsin S [7]): 0.00025 µM
SMILES: N#CC1(NC(=O)[C@H](CS(=O)(=O)N2CCN(c3ccccn3)CC2)Nc2cccnc2)CC1
